# Bioassay records as filed in PubChem.
# Only some compounds are listed: those with a hit (about 3.1% of all), similar ones and a draw of the others.
# T cruzi inh – T. cruzi replication inhibition. T. cruzi beta-gal in NIH3T3, luminescence, 90 h. inhibition, % (no concentration beside the values). hit rate 1.4% among 300,000;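 active = mean inhibition across valid replicates above about 55%, limit read from the data; inconclusive = mean below that limit but half or more replicates reach it; inactive = mean below it, under half of replicates reach it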;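 note: signal also drops with host cell toxicity which is not excluded here; 0% = plate median of DMSO wells and 100% = zero luminescence signal; higher percent means less beta-gal luminescence so fewer parasites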
#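 Test system: β-gal T. cruzi (Tulahuen C4) inside NIH/3T3 cells / Quantity: 5,000 cells/well / Measured by: luminescence from GalScreen with 0.05% NP40, read after 60 min / Medium: DMEM plus 2% FBS / Measure: parasite load inhibition, % / Reagent: Tulahuen C4 trypomastigotes, 5000/well / Schedule: co-culture of at least 90 h after 3 h attachment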
# H9c2 TAG inh – triacylglycerol accumulation inhibition; H9c2 cells, Nile Red lipid (TAG) fluorescence; cells loaded with 200 µM oleic acid; inhibition, % at 12.5 µM; hit rate 0.66% among 230,000; AID 651582;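 active = pattern-corrected inhibition of lipid staining of at least 50% with the nuclear-stain viability signal not falling by more than 50%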;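 note: 0% = DMSO wells and 100% = triacsin C control wells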
# Calb FLC – affects C. albicans growth with fluconazole. growth inhibition, % (concentration not given with the values). hit rate 0.57% among 300,000. C. albicans CaCi-2 + fluconazole, Alamar Blue growth, 48 h;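 active = growth inhibition above about 58% in most replicates, limit read from the data, passing the limit was not always enough; inconclusive = exactly half the replicates above a set limit; inactive = most replicates below a set limit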;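 note: all wells also contain fluconazole at 8 µg/ml as a sub-toxic cotreatment; 0% = median of DMSO wells and 100% = median of geldanamycin control wells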
# Beta cell apopt – blocks beta cell apoptosis | INS-1E cytokine-induced death, ATP luminescence, 48 h; percent of positive-control rescue, neutral wells zero | hit rate 0.8% among 300,000 | AID 435005 | protection from apoptosis, % (no concentration beside the values);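 active = Every replicate reaches about 75%, or at least half do and their mean reaches it too, limit read from the data; inconclusive = At least half of replicates reach the limit but their mean does not; inactive = Under half of replicates reach the limit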;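 note: 0% = cytokine-treated negative control wells and 100% = positive control rescue; higher means more ATP so stronger rescue from cytokine killing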
# Bfl-1 A1 inh – inhibitors of the anti-apoptotic protein A1, read as caspase activation. hit rate 0.066% among 330,000. caspase activation, % (test concentration not listed). MEF A1-2A-BIM cells, Caspase-Glo 3/7 luminescence, 3 h; percent of clofoctol response, vehicle zero;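 active = over half of replicate activation scores above 10%, or exactly half above 10 with the replicate mean above 10; inconclusive = replicate mean below 10 yet half the replicates above 10; inactive = over half of replicates below 10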
# CSC inhib – blocks cancer stem cells; cancer stem cell-like cells viability, luminescence; inhibition, % at 7.5 µM; hit rate 1.1% among 300,000; AID 2717; in the data active = inhibition above about 75%; inconclusive = no clear call, values can overlap the other calls; tested in HMLE shEcad cells
# TAG conf – confirmation of triacylglycerol accumulation inhibitors | shares compounds with H9c2 TAG inh | H9c2 lipid accumulation, Nile Red fluorescence; cells loaded with 200 µM oleic acid | inhibition, % at 12.5 µM | hit rate 71% among 990;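 active = mean inhibition across replicates of 40% or more; inactive = mean inhibition below 40%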;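 note: plate controls were DMSO only wells for no effect and Triacsin C treated wells for full effect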
# Numbers without * were called inactive; ? = inconclusive; nt = not tested or not shown.
SMILES,T cruzi inh,H9c2 TAG inh,Calb FLC,Beta cell apopt,Bfl-1 A1 inh,CSC inhib,TAG conf
O=S(=O)(c1ccc(OCC(O)CNC23CC4CC(CC(C4)C2)C3)c(Cl)c1)N1CCOCC1 (stereo not given),24,59*,-26,-1,-1,2,31
O=C(Cc1ccccc1)NC(Nc1cccc2ccccc12)C(Cl)(Cl)Cl (stereo not given),36,58*,-34,5,0,-10,1
Cc1ccc(/C=N/NC(=O)c2ccccc2OCc2ccc(F)cc2)o1,27,nt,-8,-8,0,1,nt
CCCCCC(=O)Nc1nc(C)c(-c2csc(Nc3cc(OC)ccc3OC)n2)s1,-11,59*,-2,2,0,?,75*
O=C(NC1CCCC1)C(c1ccccn1)N(Cc1ccccc1F)C(=O)c1csnn1 (stereo not given),7,nt,-12,7,0,-1,nt
O=C(Cc1coc2ccc3ccccc3c12)Nc1nccs1,6,52*,-4,6,0,4,43*
CC(C)CN(C(=O)COC(=O)C12CC3CC(CC(O)(C3)C1)C2)c1c(N)n(Cc2ccccc2)c(=O)[nH]c1=O,nt,-8,nt,nt,nt,nt,nt
CCOc1ccc(C(=O)NCC(=O)OCCCC(=O)c2ccc(F)cc2)cc1OCC,nt,7,nt,-1,0,nt,nt
O=C(Nc1cccc(-c2csc(Nc3ccc(Cl)cc3)n2)c1)c1cc([N+](=O)[O-])cc(C(F)(F)F)c1,21,56*,-7,32,1,108*,50*
CN(C)CCCNC(=O)c1ccccn1,-18,4,9,-11,0,-17,nt
Cc1onc(-c2ccc(Cl)cc2Cl)c1-c1csc(N/N=C/c2ccccc2)n1,40,61*,-12,nt,1,nt,42*
CC(=O)N1CCN(c2ccc(NC(=O)c3ccc(Cl)cc3)cc2)CC1,-10,3,6,-4,2,-12,nt
O=C(O)C[C@@H](CNC(=O)COc1ccc2ccc(=O)oc2c1)c1ccc(Cl)cc1,-11,nt,-8,-6,1,-12,nt
Cn1c(=O)c2cc(NC(=O)Cc3ccccc3F)ccc2n1Cc1ccc(Cl)cc1,nt,-15,nt,nt,nt,nt,nt
CC1CC(C)CN(CC(=O)c2cccs2)C1 (stereo not given),-9,59*,-4,-2,0,-8,6
COc1ccc(C)cc1N1CC(C(=O)OCc2nc(N)nc(Nc3ccccc3C)n2)CC1=O (stereo not given),nt,-2,nt,nt,nt,nt,nt
Cc1ccc(S(=O)(=O)NC2=C(N3CCN(c4ccccc4F)CC3)C(=O)c3ccccc3C2=O)cc1,27,68*,-2,4,-1,6,78*
O=C(NN1C(=O)NC2(CCCCC2)C1=O)c1ccc(Cl)s1,nt,2,nt,0,0,nt,nt
Cn1cccc1C(=O)NCc1ccccn1,nt,10,nt,nt,nt,nt,nt
Fc1cccc(/C=N/Nc2cc(N3CCOCC3)ncn2)c1,11,60*,-9,0,0,-17,29
C[C@@H]1CN([C@@H](C)CO)C(=O)c2cccc(NC(=O)Nc3ccc(F)cc3)c2O[C@@H]1CN(C)Cc1ccc(Oc2ccccc2)cc1,nt,73*,nt,66,-1,nt,81*
O=C(O)c1ccc(CSc2nnc(-c3ccc(Cl)cc3)o2)cc1,-9,8,-6,1,-1,-27,nt
O=S(=O)(Nc1nc(SCc2ccc(Cl)cc2)n[nH]1)c1ccccc1,0,-1,1,-10,0,3,nt
Cc1ccc(-n2ncc(-c3nnc(SCC(=O)NC4CCCC4)o3)c2N)cc1C,2,55*,4,-1,1,-6,37
COC(=O)CCC(=O)c1ccc(OC)c(Cl)c1,-6,nt,1,-5,?,1,nt
SMILES,T cruzi inh,H9c2 TAG inh,Calb FLC,Beta cell apopt,Bfl-1 A1 inh,CSC inhib,TAG conf
Cn1cc(/C=N/n2cnc3scc(-c4ccc(Cl)cc4)c3c2=O)c2ccccc21,41,61*,-11,36,2,55,69*
COc1ccc(-n2nc(C(=O)Nc3ccc4c(c3)OCO4)c3c4ccccc4n(C)c3c2=O)cc1,-2,66*,-7,6,0,-19,44*
CC1CCN(CC(=O)c2cccs2)CC1,-14,4,6,-8,0,-8,nt
N#Cc1ccc(CN2CCN(C(=O)CNS(=O)(=O)c3ccc4c(c3)OCCCO4)CC2)cc1,nt,-18,nt,-1,-1,-2,nt
Cc1cc(N/N=C/c2cccc(Cl)c2)nc(-n2nc(C)cc2C)n1,33,53*,-12,103*,0,20,41*
CN1CCCC(n2nc(Cc3ccc(Cl)cc3)c3ccccc3c2=O)CC1 (stereo not given),41,85*,nt,5,0,40,40*
COc1cc(C#Cc2ccc3cc(C(C)(C)O)oc(=O)c3c2)cc(OC)c1,nt,nt,nt,-8,-4,-5,nt
COc1ccc(-c2ccc3[nH]c4c(c3c2)CCN2C(=O)[C@@H]([C@H](C)O)[C@@H](N(C)C(=O)Nc3cc(Cl)cc(Cl)c3)C[C@@H]42)cc1,nt,62*,nt,nt,nt,nt,63*
COc1ccc(-c2csc(NC(=O)CC(C)C)n2)cc1,-2,65*,nt,2,0,-6,32
COc1ccc(-c2sc3cc4c(cc3c2C#Cc2ccc(N)cc2)OCO4)cc1,nt,55*,nt,10,0,nt,58*
COc1cc(CNC(=O)Nc2nc(C(N)Cc3ccc(Cl)cc3)cs2)cc(OC)c1OC (stereo not given),nt,67*,nt,nt,nt,nt,94*
CCOC(=O)C(=O)N(C)c1c(CC)nc2c(OCCC3CCCCC3)cccn12,nt,119*,nt,nt,nt,nt,7
COc1cc2c(cc1OC)[C@@H](NC(=O)CCC1CCCCC1)[C@H](O)C2,nt,-8,nt,nt,nt,nt,nt
COc1ccc(CCN(C)CCC(=O)Nc2cc(C)ccc2C)cc1OC,30,0,-7,0,0,12,nt
CC(C)CNS(=O)(=O)c1ccc(CCC(=O)Nc2cc(Cl)ccc2Oc2ccccc2)cc1,9,55*,7,18,-1,27,36
O=S(=O)(c1ccccc1C(F)(F)F)N1CCN(c2ncnc3sccc23)CC1,nt,-40,nt,27,-2,6,nt
O=[N+]([O-])c1cc(S(=O)(=O)Nc2cccc(Cl)c2)ccc1N/N=C/c1ccc(N2CCOCC2)cc1,37,80*,3,18,0,36,79*
COc1cccc(-c2cc(NC=O)c3ncc(-c4cc(OC)c(OC)c(OC)c4)n3c2)c1,nt,45,nt,nt,nt,nt,nt
COc1ccnc(Oc2ccccc2)c1C(=O)N/C=N/OCc1ccccc1,16,-6,-25,-1,0,nt,nt
CC1CCCN(C(=O)CN2C(=O)NC(C)(c3ccc4ccccc4c3)C2=O)C1 (stereo not given),nt,5,nt,2,-1,nt,nt
COC(=O)c1ccccc1NC(=O)CSc1nc(Nc2ccccc2)nc(N2CCOCC2)n1,51,16,-3,2,-1,21,nt
